Assay results: ChEMBL document CHEMBL1133115, “Synthesis, biological evaluation, and conformational analysis of A-ring diastereomers of 2-methyl-1,25-dihydroxyvitamin D(3) and their 20-epimers: unique activity profiles depending on the stereochemistry of the A-ring and at C-20” (2000)
Where “and” joins values, the source holds several entries; their conditions need not be identical. Equal values may be shown once.

Assays:
HL-60 [1] = assay: Differentiation inducing effect on HL-60 cells; assay type: functional, Homo sapiens
Procedure, shortened: (§1)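 Line 1 is binding to bovine thymus vitamin D receptor. Lines 3 and 6 are differentiation induction in HL-60 cells.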

Rattus norvegicus [2] = species on record: Rattus norvegicus; assay: Bone calcium-mobilizing (BCM) activity at 260 pmol/day *7day in vitamin D deficient rats on a low-calcium diet ([…]); assay type: functional
Procedure, shortened: (§2)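 Vitamin D-deficient rats on a low-calcium diet were given the analogue intraperitoneally once daily for 7 consecutive days during the last week, in propylene glycol/ethanol (95:5). Controls received vehicle only. Serum calcium (mg/100 mL) was measured 24 h after the last dose, with 5-6 rats/group. Results are mean ± SEM, compared with control by Student's t-test.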

Rattus norvegicus [3] = species on record: Rattus norvegicus; assay: evaluated for increasing effect of serum calcium level in normal rats(Ca); assay type: functional
Procedure, shortened: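 Normal male Sprague-Dawley rats were used to measure elevation of serum calcium level. Potency is expressed relative to 1α,25-dihydroxyvitamin D3, which is set at 100.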

Rattus norvegicus [4] = species on record: Rattus norvegicus; assay: Bone calcium-mobilizing (BCM) activity at 500 pmol/day/7days in vitamin D deficient rats on a low calcium diet (0.02% Ca); assay type: functional; procedure, shortened: as §2
HL-60 [5] = assay: evaluated for differentiation inducing effect on HL-60 cells, relative potency with respect to 1-alpha, 25-Dihydroxyvitamin D3; assay type: functional, Homo sapiens; procedure, shortened: as §1
[6] = target: T1, Vitamin D3 receptor (Bos taurus) (UniProt Q28037); assay: Binding affinity for bovine thymus vitamin D3 receptor; procedure, shortened: as §1
T1 sequence (whole entry): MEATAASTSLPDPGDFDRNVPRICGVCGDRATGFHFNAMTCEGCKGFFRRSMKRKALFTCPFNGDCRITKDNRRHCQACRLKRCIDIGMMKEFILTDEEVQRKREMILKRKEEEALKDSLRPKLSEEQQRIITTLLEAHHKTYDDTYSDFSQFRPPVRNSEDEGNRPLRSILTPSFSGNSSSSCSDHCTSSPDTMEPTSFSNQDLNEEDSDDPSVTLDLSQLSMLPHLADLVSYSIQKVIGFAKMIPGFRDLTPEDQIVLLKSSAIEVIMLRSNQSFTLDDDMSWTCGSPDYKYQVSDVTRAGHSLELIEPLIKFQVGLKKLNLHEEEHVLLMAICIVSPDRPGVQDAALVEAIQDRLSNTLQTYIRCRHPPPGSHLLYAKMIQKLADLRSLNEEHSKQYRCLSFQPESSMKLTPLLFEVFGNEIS

[7] = tested on: Vitamin D-binding protein (Bos taurus); assay: Binding affinity for calf serum vitamin D-binding protein
Rattus norvegicus [8] = species on record: Rattus norvegicus; assay: Bone Calcium-Mobilizing (BCM) activity (260 pmol/day/7 days) in Vitamin D-Deficient Rats on a Low-Calcium Diet (0.02% Ca diet); assay type: functional; procedure, shortened: as §2
Rattus norvegicus [9] = species on record: Rattus norvegicus; assay: Bone Calcium-Mobilizing (BCM) activity (260 pmol/day/7 days) in Vitamin D-Deficient Rats on a Low-Calcium Diet; assay type: functional; procedure, shortened: as §2

SMILES | Relative potency (HL-60 [1]) | BCM serum Ca (Rattus norvegicus [2]) | Relative potency (Rattus norvegicus [3]) | BCM serum Ca (Rattus norvegicus [4]) | other results
C=C1/C(=C\C=C2/CCC[C@]3(C)[C@@H]([C@H](C)CCCC(C)(C)O)CC[C@@H]23)C[C@@H](O)[C@H](C)[C@@H]1O (stereo in doubt; form 1) | 200 | <6 mg 100ml-1 | 400 | – | –
C=C1/C(=C\C=C2/CCC[C@]3(C)[C@@H]([C@H](C)CCCC(C)(C)O)CC[C@@H]23)C[C@@H](O)[C@@H](C)[C@@H]1O (stereo in doubt; form 1) | 2600 | 4.6 mg 100ml-1 | 115 | 4.4 mg 100ml-1 | –
C=C1/C(=C\C=C2/CCC[C@]3(C)[C@@H]([C@@H](C)CCCC(C)(C)O)CC[C@@H]23)C[C@H](O)[C@@H](C)[C@H]1O (stereo in doubt; form 1) [listing 1 of 2 here] | 190 | 4.4 mg 100ml-1 | 19 | 4.4 mg 100ml-1 | –
C=C1/C(=C\C=C2/CCC[C@]3(C)[C@@H]([C@@H](C)CCCC(C)(C)O)CC[C@@H]23)C[C@H](O)[C@@H](C)[C@@H]1O (stereo in doubt; form 1) [listing 1 of 2 here] | 6 | 4.4 mg 100ml-1 | – | 4.3 mg 100ml-1 | –
C=C1/C(=C\C=C2/CCC[C@]3(C)[C@@H]([C@H](C)CCCC(C)(C)O)CC[C@@H]23)C[C@@H](O)[C@H](C)[C@H]1O (stereo in doubt; form 1) | 3 | 4.8 mg 100ml-1 | – | 4.7 mg 100ml-1 | –
C=C1/C(=C\C=C2/CCC[C@]3(C)[C@@H]([C@H](C)CCCC(C)(C)O)CC[C@@H]23)C[C@H](O)[C@H](C)[C@@H]1O (stereo in doubt; form 1) | – | 4.2 mg 100ml-1 | – | 4.1 mg 100ml-1 | –
C=C1/C(=C\C=C2/CCC[C@]3(C)[C@@H]([C@H](C)CCCC(C)(C)O)CC[C@@H]23)C[C@H](O)[C@H](C)[C@H]1O (stereo in doubt; form 1) | 1 | 4.3 mg 100ml-1 | – | 4.4 mg 100ml-1 | –
C=C1/C(=C\C=C2/CCC[C@]3(C)[C@@H]([C@H](C)CCCC(C)(C)O)CC[C@@H]23)C[C@@H](O)[C@@H](C)[C@H]1O (stereo in doubt; form 1) | – | 4.9 mg 100ml-1 | – | 5 mg 100ml-1 | Relative potency (HL-60 [5]): 1
C=C1/C(=C\C=C2/CCC[C@]3(C)[C@@H]([C@@H](C)CCCC(C)(C)O)CC[C@@H]23)C[C@H](O)[C@@H](C)[C@@H]1O (stereo in doubt; form 1) [listing 2 of 2 here] | – | – | – | – | Relative potency [6]: < 0.1; Relative potency [7]: < 0.3
C=C1/C(=C\C=C2/CCC[C@]3(C)[C@@H]([C@@H](C)CCCC(C)(C)O)CC[C@@H]23)C[C@H](O)[C@@H](C)[C@H]1O (stereo in doubt; form 1) [listing 2 of 2 here] | – | – | – | – | Relative potency [6]: 7; Relative potency [7]: < 0.3
C=C1/C(=C\C=C2/CCC[C@]3(C)[C@@H]([C@H](C)CCCC(C)(C)O)CC[C@@H]23)C[C@@H](O)[C@H](C)[C@@H]1O (stereo in doubt; form 2) | 59000 | <5.8 mg 100ml-1 | 655 | <7.8 mg 100ml-1 | –
C=C1/C(=C\C=C2/CCC[C@]3(C)[C@@H]([C@H](C)CCCC(C)(C)O)CC[C@@H]23)C[C@@H](O)[C@@H](C)[C@@H]1O (stereo in doubt; form 2) | 10 | 4.1 mg 100ml-1 | 2 | <5 mg 100ml-1 | –
C=C1/C(=C\C=C2/CCC[C@]3(C)[C@@H]([C@@H](C)CCCC(C)(C)O)CC[C@@H]23)C[C@H](O)[C@@H](C)[C@H]1O (stereo in doubt; form 2) [listing 1 of 2 here] | 3 | 4.1 mg 100ml-1 | – | 3.8 mg 100ml-1 | –
C=C1/C(=C\C=C2/CCC[C@]3(C)[C@@H]([C@@H](C)CCCC(C)(C)O)CC[C@@H]23)C[C@H](O)[C@@H](C)[C@@H]1O (stereo in doubt; form 2) [listing 1 of 2 here] | 1.5 | <5.2 mg 100ml-1 | – | <5.4 mg 100ml-1 | –
C=C1/C(=C\C=C2/CCC[C@]3(C)[C@@H]([C@H](C)CCCC(C)(C)O)CC[C@@H]23)C[C@@H](O)[C@H](C)[C@H]1O (stereo in doubt; form 2) | 1 | 4.4 mg 100ml-1 | – | 4.3 mg 100ml-1 | –
C=C1/C(=C\C=C2/CCC[C@]3(C)[C@@H]([C@H](C)CCCC(C)(C)O)CC[C@@H]23)C[C@H](O)[C@H](C)[C@@H]1O (stereo in doubt; form 2) | 730 | <4.6 mg 100ml-1 | 144 | 4.6 mg 100ml-1 | –
C=C1/C(=C\C=C2/CCC[C@]3(C)[C@@H]([C@H](C)CCCC(C)(C)O)CC[C@@H]23)C[C@H](O)[C@H](C)[C@H]1O (stereo in doubt; form 2) | 0.5 | 3.9 mg 100ml-1 | – | 3.9 mg 100ml-1 | –
C=C1/C(=C\C=C2/CCC[C@]3(C)[C@@H]([C@H](C)CCCC(C)(C)O)CC[C@@H]23)C[C@@H](O)[C@@H](C)[C@H]1O (stereo in doubt; form 2) | 1.5 | <5 mg 100ml-1 | – | <4.9 mg 100ml-1 | –
C=C1/C(=C\C=C2/CCC[C@]3(C)[C@@H]([C@@H](C)CCCC(C)(C)O)CC[C@@H]23)C[C@H](O)[C@@H](C)[C@@H]1O (stereo in doubt; form 2) [listing 2 of 2 here] | – | – | – | – | Relative potency [6]: 0.3; Relative potency [7]: 21
C=C1/C(=C\C=C2/CCC[C@]3(C)[C@@H]([C@@H](C)CCCC(C)(C)O)CC[C@@H]23)C[C@H](O)[C@@H](C)[C@H]1O (stereo in doubt; form 2) [listing 2 of 2 here] | – | – | – | – | Relative potency [6]: 0.8; Relative potency [7]: 1300
C=C1/C(=C\C=C2/CCC[C@]3(C)[C@@H]([C@H](C)CCCC(C)(C)O)CC[C@@H]23)C[C@@H](O)C[C@@H]1O [CALCITRIOL] | 100 | <5.5 mg 100ml-1 | 100 | – | BCM serum Ca (Rattus norvegicus [8]): 6.8 mg 100ml-1; Relative potency [6]: 100; BCM serum Ca (Rattus norvegicus [9]): <5.5 mg 100ml-1 and <5.4 mg 100ml-1 and <6 mg 100ml-1 and <6.1 mg 100ml-1
